Laboratory results from the RNAGym collection of RNA variant scans (doi:10.1002/anie.201605470).

B1: Osa-1-4 twister ribozyme (parent)
chain: CCGCCUAACACUGCCAAUGCCGGUCCCAAGCCCGGAUAAAAGUGGAGGGGGCGG

Variants of: B1
Assay: self-cleavage, relative activity (ratio to wild type); higher = more cleavage; co-transcriptional
Procedure, shortened: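 In vitro transcription at 37 °C for 2 h allowed the twister ribozyme to cleave itself as it was made. Its 54-nucleotide Oryza sativa template had been synthesised with 97 % wild-type base and 1 % of each other base at the 48 positions downstream of the cleavage site. A template-switching oligonucleotide was used for reverse transcription, followed by PCR amplification and deep sequencing. Whether reads carried upstream sequence set the cleavage status, and relative activity is the fraction cleaved normalised to wild type.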
With CCGCCUAACACUGCCAAUGCCGGUCCCAAGCCCGGAUAAAAGUGCAGGGGGCGG [G45C] the self-cleavage was 0.06.
For CCGCCUAACACUGCCAAUGCCGGUCCCAAGCCCGGAUAAAAGUGAAGGGGGCGG [G45A], the self-cleavage was 0.52.
In the case of CCGCCUAACACUGCCAAUGCCGGUCCCAAGCCCGGAUAAAAGUGCAGGGUGCGG [G45C G50U], the self-cleavage is reported as 0.06.
In the case of CCGCCUAACACUGCCAAUGCCGGUCCCAAGCCCGGAUAAAAGUGCAGGGCGCGG [G45C G50C], the self-cleavage is reported as 0.07.
Work on CCGCCUAACACUGCCAAUGCCGGUCCCAAGCCCGGAUAAAAGUGCAGGGAGCGG [G45C G50A] yielded a self-cleavage of 0.08.
CCGCCUAACACUGCCAAUGCCGGUCCCAAGCCCGGAUAAAAGUGAAGGUGGCGG [G45A G49U] showed a self-cleavage of 0.04.
With CCGCCUAACACUGCCAAUGCCGGUCCCAAGCCCGGAUAAAAGUGAAGGAGGCGG [G45A G49A] the self-cleavage was 0.05.
With CCGCCUAACACUGCCAAUGCCGGUCCCAAGCCCGGAUAAAAGUGAAGGCGGCGG [G45A G49C] the self-cleavage was 0.05.
CCGCCUAACACUGCCAAUGCCGGUCCCAAGCCCGGAUAAAAGUGCAGGGGGCCG [G45C G53C] showed a self-cleavage of 0.05.
With CCGCCUAACACUGCCAAUGCCGGUCCCAAGCCCGGAUAAAAGUGCAGGGGGCAG [G45C G53A] the self-cleavage was 0.06.
In the case of CCGCCUAACACUGCCAAUGCCGGUCCCAAGCCCGGAUAAAAGUGCAGGGGGCUG [G45C G53U], the self-cleavage is reported as 0.06.
CCGCCUAACACUGCCAAUGCCGGCCCCAAGCCCGGAUAAAAGUGAAGGGGGCGG [G45A U24C] gave a self-cleavage of 0.05.
Variant CCGCCUAACACUGCCAAUGCCGGACCCAAGCCCGGAUAAAAGUGAAGGGGGCGG [G45A U24A] has a self-cleavage of 0.03.
For CCGCCUAACACUGCCAAUGCCGGGCCCAAGCCCGGAUAAAAGUGAAGGGGGCGG [G45A U24G], the self-cleavage was 0.02.
For CCGCCUAACACUGCCAAUGCCGGUCCCAAGCCCGGAUAAAAGUGCACGGGGCGG [G45C G47C], the self-cleavage was 0.05.
With CCGCCUAACACUGCCAAUGCCGGUCCCAAGCCCGGAUAAAAGUGCAUGGGGCGG [G45C G47U] the self-cleavage was 0.05.
Variant CCGCCUAACACUGCCAAUGCCGGUCCCAAGCCCGGAUAAAAGUGCAAGGGGCGG [G45C G47A] has a self-cleavage of 0.05.
Work on CCGCCUAACACUGCCAAUGCCGGUCCCAAGCCCGGAUAAAAGUGAAGGGGGCGA [G45A G54A] yielded a self-cleavage of 0.15.
Variant CCGCCUAACACUGCCAAUGCCGGUCCCAAGCCCGGAUAAAAGUGAAGGGGGCGC [G45A G54C] has a self-cleavage of 0.1.
For CCGCCUAACACUGCCAAUGCCGGUCCCAAGCCCGGAUAAAAGUGAAGGGGGCGU [G45A G54U], the self-cleavage was 0.34.
In the case of CCGCCUAACACUGCCAAUGCCGGUCCCAAGCCCGGAUAAAAGCUGAGGGGGCGG [G44U U43C], the self-cleavage is reported as 0.37.
Variant CCGCCUAACACUGCCAAUGCCGGUCCCAAGCCCGGAUAAAAGGUGAGGGGGCGG [G44U U43G] has a self-cleavage of 0.11.
Variant CCGCCUAACACUGCCAAUGCCGGUCCCAAGCCCGGAUAAAAGAUGAGGGGGCGG [G44U U43A] has a self-cleavage of 0.66.
In the case of CCGCCUAACACUGCCAAUGCCGGUCCCAAGCCCGGAUAAAAGUGCAGGGGGCGA [G45C G54A], the self-cleavage is reported as 0.08.
With CCGCCUAACACUGCCAAUGCCGGUCCCAAGCCCGGAUAAAAGUGCAGGGGGCGU [G45C G54U] the self-cleavage was 0.17.
Variant CCGCCUAACACUGCCAAUGCCGGUCCCAAGCCCGGAUAAAAGUGCAGGGGGCGC [G45C G54C] has a self-cleavage of 0.07.
Variant CCGCCUAACACGGCCAAUGCCGGUCCCAAGCCCGGAUAAAAGUGAAGGGGGCGG [G45A U12G] has a self-cleavage of 0.07.
CCGCCUAACACAGCCAAUGCCGGUCCCAAGCCCGGAUAAAAGUGAAGGGGGCGG [G45A U12A] gave a self-cleavage of 0.09.
In the case of CCGCCUAACACCGCCAAUGCCGGUCCCAAGCCCGGAUAAAAGUGAAGGGGGCGG [G45A U12C], the self-cleavage is reported as 0.09.
For CCGCCUAACACUGCCAAAGCCGGUCCCAAGCCCGGAUAAAAGUGCAGGGGGCGG [G45C U18A], the self-cleavage was 0.06.
For CCGCCUAACACUGCCAAGGCCGGUCCCAAGCCCGGAUAAAAGUGCAGGGGGCGG [G45C U18G], the self-cleavage was 0.09.
Work on CCGCCUAACACUGCCAACGCCGGUCCCAAGCCCGGAUAAAAGUGCAGGGGGCGG [G45C U18C] yielded a self-cleavage of 0.1.
Variant CCGCCUAACACUGCCAAUGCCGGUCCCAAGCCCGGAGAAAAGUUGAGGGGGCGG [G44U U37G] has a self-cleavage of 0.95.
With CCGCCUAACACUGCCAAUGCCGGUCCCAAGCCCGGACAAAAGUUGAGGGGGCGG [G44U U37C] the self-cleavage was 0.99.
In the case of CCGCCUAACACUGCCAAUGCCGGUCCCAAGCCCGGAAAAAAGUUGAGGGGGCGG [G44U U37A], the self-cleavage is reported as 0.66.
In the case of CCGCCUAACACUGCCAAAGCCGGUCCCAAGCCCGGAUAAAAGUUGAGGGGGCGG [G44U U18A], the self-cleavage is reported as 0.83.
CCGCCUAACACUGCCAAGGCCGGUCCCAAGCCCGGAUAAAAGUUGAGGGGGCGG [G44U U18G] gave a self-cleavage of 0.64.
With CCGCCUAACACUGCCAACGCCGGUCCCAAGCCCGGAUAAAAGUUGAGGGGGCGG [G44U U18C] the self-cleavage was 0.69.
For CCGCCUAACACUGCCAAUGCCGGUCCCAAGCCCGGAUAAAAGCGAAGGGGGCGG [G45A U43C], the self-cleavage was 0.09.
CCGCCUAACACUGCCAAUGCCGGUCCCAAGCCCGGAUAAAAGGGAAGGGGGCGG [G45A U43G] gave a self-cleavage of 0.06.
CCGCCUAACACUGCCAAUGCCGGUCCCAAGCCCGGAUAAAAGAGAAGGGGGCGG [G45A U43A] gave a self-cleavage of 0.09.
Work on CCGCCUAACACGGCCAAUGCCGGUCCCAAGCCCGGAUAAAAGUGCAGGGGGCGG [G45C U12G] yielded a self-cleavage of 0.05.
CCGCCUAACACCGCCAAUGCCGGUCCCAAGCCCGGAUAAAAGUGCAGGGGGCGG [G45C U12C] showed a self-cleavage of 0.05.
CCGCCUAACACAGCCAAUGCCGGUCCCAAGCCCGGAUAAAAGUGCAGGGGGCGG [G45C U12A] showed a self-cleavage of 0.06.
CCGCCUAACACUGCCAAUGCCGGUCCCAAGCCCGGAUAAAAGUGAAGAGGGCGG [G45A G48A] gave a self-cleavage of 0.06.
For CCGCCUAACACUGCCAAUGCCGGUCCCAAGCCCGGAUAAAAGUGAAGCGGGCGG [G45A G48C], the self-cleavage was 0.04.
Variant CCGCCUAACACUGCCAAUGCCGGUCCCAAGCCCGGAUAAAAGUGAAGUGGGCGG [G45A G48U] has a self-cleavage of 0.05.
With CCGCCUAACACUGCCAAUGCCGGUCCCAAGCCCGGAUAAAAGUGCAGGGGACGG [G45C G51A] the self-cleavage was 0.06.
